In ChEMBL document CHEMBL1124534, “Synthesis, mechanism of action, and biological evaluation of mitosenes” (1989):
≈ marks a conversion by molar mass, not a printed value.

How the values were obtained:
Mus musculus [1] = assay: Mean relative body weight change of treated / mean relative body weight change of control when compound (2 mg/kg/day) administered to inhibit growth of human tumor xenograft GXF 97 was reported at day 14 in nude mice; type: functional
WiDr = assay: In vitro antitumor activity against WiDr colon carcinoma tumor cell line was determined; type: functional; settings: Homo sapiens, read-out: ID50 (the source's name)
How it was run: (§1)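 Cell growth inhibition in vitro measured by the PIT method, with mitomycin C as positive reference.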

Mus musculus [2] = assay: Compound (40 mg/Kg) was evaluated in vivo for antitumor activity against MAC 16 in female NMRI mice on day 12 and ratio of tumor weight of treated to that of control was determined; type: functional
Mus musculus [3] = assay: Percent inhibition of compound (6 mg/kg) was evaluated in vivo for antitumor activity against MAC 13 in female NMRI mice on day 2; type: functional
How it was run: (§2)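 MAC 13 in female NMRI mice. Drugs were given in arachis oil BP by ip route on day 2 or day 29. % inhibition was derived from treated/untreated control tumor weight (volume); a negative value indicates stimulation.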

Mus musculus [4] = assay: Ability of administered compound (2 mg/kg/day) to inhibit growth of human tumor xenograft GXF 97 was assessed on day 14 in nude mice
Mus musculus [5] = assay: Median survival time in days for antitumor activity against P388 Leukemia in CD2 mice at fractioned dose treatment of 1 mg/kg; type: functional
How it was run: (§3)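 P388 leukemia-bearing mice were dosed intraperitoneally once daily for 9 consecutive days (fractioned schedule). The read-out was median survival time in days, reported alongside %T/C and % body weight change.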

Mus musculus [6] = assay: Percent inhibition of compound (50 mg/Kg) was evaluated in vivo for antitumor activity against MAC 13 in female NMRI mice on day 29; type: functional; how it was run: as §2
Mus musculus [7] = assay: Percentage change in body weight [(day 6 - day 1)/ day 1] for antitumor activity against P388 Leukemia in CD2 mice at fractioned dose treatment of 1 mg/kg; type: functional
How it was run: (§4)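 Mouse P388 leukemia model. Drugs were given intraperitoneally, either as a single injection or once daily for 9 consecutive days (fractioned schedule). Outcomes were median survival time in days, %T/C, and % body weight change.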

Mus musculus [8] = assay: Compound (6 mg/Kg) was evaluated in vivo for antitumor activity against MAC 13 in female NMRI mice on day 2 and ratio of tumor weight of treated to that of control was determined
Mus musculus [9] = assay: Median survival time in days for antitumor activity against P388 Leukemia in CD2 mice at fractioned dose treatment of 3 mg/kg; type: functional; how it was run: as §3
Mus musculus [10] = assay: Percent change in body weight [(day 6 - day 1)/ day 1] when P388 Leukemic CD2 mice were treated with a compound (6 mg/Kg); type: functional
Mus musculus [11] = assay: Percent T/C ([…]) for antitumor activity against P388 Leukemia in CD2 mice at fractioned dose treatment of 1 mg/kg; type: functional
How it was run: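 P388 leukemia mice dosed intraperitoneally once daily for 9 consecutive days. Median survival time (days) and body weight change were recorded. %T/C was based on survival of treated versus control mice.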

Mus musculus [12] = assay: Mean relative body weight change of treated / mean relative body weight change of control when compound (2 mg/kg/day) administered to inhibit growth of human tumor xenograft GXF 97 was reported at day 28 in nude mice; type: functional
Mus musculus [13] = assay: Percent T/C ([…]) for antitumor activity against P388 Leukemia in CD2 mice at a single dose treatment of 6 mg/kg; type: functional
How it was run: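 P388 leukemia mice given a single intraperitoneal injection. Median survival time (days) and body weight change were recorded. %T/C was derived from the survival of treated versus control mice.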

Mus musculus [14] = assay: Body wieght treated/body weight untreated controls of compound (6 mg/kg) was evaluated in vivo for antitumor activity against MAC 16 in female NMRI mice on day 12; type: functional
Mus musculus [15] = assay: Relative tumor size on day 28 was reported when compound (2 mg/kg/day) administered to inhibit growth of human tumor xenograft GXF 97 in nude mice; type: functional
How it was run: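 GXF 97 human gastric xenograft grown subcutaneously in nude mice for 24 days, then mice randomized; treatment began 1 day later. Fractioned ip injections on days 1-4, or single iv injection on day 1; 4-5 mice per group. Tumor size from length and width; relative tumor size (% of controls) read at day 28.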

Mus musculus [16] = assay: Median survival time in days for antitumor activity against P388 Leukemia in CD2 mice at a single dose treatment of 6 mg/kg; type: functional
How it was run: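 P388 leukemia-bearing mice were given one intraperitoneal injection. The read-out was median survival time in days, reported alongside %T/C and % body weight change.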

Mus musculus [17] = assay: Percent T/C ([…]) for antitumor activity against P388 Leukemia in CD2 mice at fractioned dose treatment of 3 mg/kg; type: functional; how it was run: as §4
L1210 = assay: In vitro antitumor activity against L1210 lymphocytic leukemia tumor cell line was determined; type: functional; settings: Mus musculus, read-out: ID50 (the source's name)
How it was run: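 Inhibition of L1210 leukemia colony formation in vitro, with mitomycin C as positive reference.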

Mus musculus [18] = assay: Percentage change in body weight [(day 6 - day 1)/ day 1] for antitumor activity against P388 Leukemia in CD2 mice at fractioned dose treatment of 3 mg/kg; type: functional; how it was run: as §4
Mus musculus [19] = assay: Ability of intravenously administered compound (2 mg/kg, single dose) to inhibit growth of human tumor xenograft GXF 97 was assessed on day 28 in nude mice
Mus musculus [20] = assay: Compound (40 mg/Kg) was evaluated in vivo for antitumor activity against MAC 16 in female NMRI mice on day 29 and ratio of tumor weight of treated to that of control was determined; type: functional
Mus musculus [21] = assay: Body wieght treated/body weight untreated controls of compound (6 mg/kg) was evaluated in vivo for antitumor activity against MAC 16 in female NMRI mice on day 4; type: functional
A204 = assay: In vitro antitumor activity against A204 rhabdomyosarcoma tumor cell line was determined; type: functional; settings: Homo sapiens, read-out: ID50 (the source's name); how it was run: as §1
Mus musculus [22] = assay: Mean relative body weight change of treated / mean relative body weight change of control when compound (2 mg/kg/day) administered to inhibit growth of human tumor xenograft GXF 97 was reported at day 21 in nude mice; type: functional
Mus musculus [23] = assay: Compound (6 mg/Kg) was evaluated in vivo for antitumor activity against MAC 16 in female NMRI mice on day 4 and ratio of tumor weight of treated to that of control was determined; type: functional
Mus musculus [24] = assay: Ability of administered compound (2 mg/kg/day) to inhibit growth of human tumor xenograft GXF 97 was assessed on day 21 in nude mice

CO[C@@]12[C@H](COC(N)=O)C3=C(C(=O)C(C)=C(N)C3=O)N1C[C@@H]1N[C@@H]12 [MITOMYCIN] gave a BWC (Mus musculus [1]) of 108.9%, an IC50 (WiDr) of 0.031 µg/mL (≈ 0.0927 µM) and a T/C (Mus musculus [2]) of 81%. It also gave an I (Mus musculus [3]) of 88.4%, a T/C (Mus musculus [4]) of 9.9% and an MST (Mus musculus [5]) of 34 days. For the same molecule, the I (Mus musculus [6]) was 92.6%, the BWC (Mus musculus [7]) was -5.4% and the T/C (Mus musculus [8]) was 11.6%. The MST (Mus musculus [9]) was 21 days, the BWC (Mus musculus [10]) was -18.1% and the T/C (Mus musculus [11]) was 309%. For the same molecule, the BWC (Mus musculus [12]) was 108.4%, the T/C (Mus musculus [13]) was 191% and the BW (Mus musculus [14]) was 96%. For the same molecule, the “Relative TS” value (Mus musculus [15]) was 17%, the MST (Mus musculus [16]) was 21 days and the T/C (Mus musculus [17]) was 191%. The IC50 (L1210) was 0.031 µg/mL (≈ 0.0927 µM), the BWC (Mus musculus [18]) was -8% and the T/C (Mus musculus [19]) was 2.6%. For the same molecule, the T/C (Mus musculus [20]) was 7.4%, the BW (Mus musculus [21]) was 106% and the IC50 (A204) was 0.02 µg/mL (≈ 0.0598 µM). For the same molecule, the BWC (Mus musculus [22]) was 108.5%, the T/C (Mus musculus [23]) was 60% and the T/C (Mus musculus [24]) was 4.1%.
